This note sets out measurements from ChEMBL document CHEMBL5352504, “PINK1-Dependent Mitophagy Inhibits Elevated Ubiquitin Phosphorylation Caused by Mitochondrial Damage” (J Med Chem, 2023).

The target of assay [1] is T1, Serine/threonine-protein kinase Pink1, mitochondrial (Tribolium castaneum) (UniProt D6WMX4).
T1 sequence (whole entry): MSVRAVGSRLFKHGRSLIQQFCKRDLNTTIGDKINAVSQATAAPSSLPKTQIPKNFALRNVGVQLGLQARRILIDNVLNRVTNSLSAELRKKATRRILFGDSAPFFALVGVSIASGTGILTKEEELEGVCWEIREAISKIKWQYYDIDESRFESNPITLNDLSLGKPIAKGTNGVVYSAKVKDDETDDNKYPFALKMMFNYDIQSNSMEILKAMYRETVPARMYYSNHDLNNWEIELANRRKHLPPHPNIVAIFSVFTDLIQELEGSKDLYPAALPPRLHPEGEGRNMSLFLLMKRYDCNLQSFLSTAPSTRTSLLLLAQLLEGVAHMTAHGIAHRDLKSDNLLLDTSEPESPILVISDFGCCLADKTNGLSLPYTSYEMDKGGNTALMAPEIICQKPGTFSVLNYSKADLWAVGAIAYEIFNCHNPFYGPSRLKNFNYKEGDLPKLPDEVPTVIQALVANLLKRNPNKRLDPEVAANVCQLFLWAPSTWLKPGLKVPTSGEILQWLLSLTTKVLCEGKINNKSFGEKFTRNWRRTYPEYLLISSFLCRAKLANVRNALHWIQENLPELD
Nature of the assay: Inhibition of recombinant Tribolium castaneum PINK1 using human Parkin as substrate assessed as substrate phosphorylation upto 100 uM.

In assay [2] the target is T1, Serine/threonine-protein kinase Pink1, mitochondrial (Tribolium castaneum). Nature of the assay: Inhibition of recombinant Tribolium castaneum PINK1 using human ubiquitin as substrate assessed as substrate phosphorylation upto 100 uM.
Assay [3] concerns the target Serine/threonine-protein kinase PINK1, mitochondrial (Homo sapiens) (UniProt Q9BXM7). Nature of the assay: Activation of human PINK1 in human HeLa cells overexpressing Parkin assessed as phosphorylation of ubiquitin at serine 65 at 10 uM and measured after 3 hr by Western blot analysis. To be noted: filed as activator. Type of assay: cell-based. Put shortly:
(§1)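 Parkin-transfected HeLa (DMEM, 10% FBS, 37 °C, 5% CO2) treated 3 h with 10 μM agent (CCCP control arm), with or without 24 h pre-treatment at 50 μM. Lysed in Tris pH 7.5 buffer with phosphatase/protease inhibitors, protein by Bradford, boiled in SDS buffer, immunoblotted for pUb Ser65, OPA1 (cleavage as depolarization read-out) and GAPDH loading control.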

Assay [4] deals with HeLa. Nature of the assay: Induction of mitochondrial membrane depolarization in human HeLa cells overexpressing Parkin assessed as OPA1 cleavage at 10 uM and measured after 3 hrs by Western blot analysis. Type of assay: functional, cell-based. Summed up:
as §1
On the technique in general: A western blot detects proteins with antibodies after separation by electrophoresis.

The target in assay [5] is Serine/threonine-protein kinase PINK1, mitochondrial (Homo sapiens) (UniProt Q9BXM7). Put plainly: Activation of PINK1 in human HeLa cells transfected with Parkin assessed as increase in Parkin phosphorylation at serine 65 at 50 uM incubated for 1 hr by Western blot analysis. In kind it is cell-based. Put shortly: (§2)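 HeLa cells transfected with Parkin were exposed to 50 μM compound for 1 h, with 10 μM CCCP for 3 h as a control. Cells were then lysed and immunoblotted for pSer65 Parkin, total Parkin, OPA1 and GAPDH (loading control). Untreated transfected and untransfected cells were included. Blots are representative of three repeat experiments.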
Chain of Serine/threonine-protein kinase PINK1, mitochondrial (Homo sapiens) (Q9BXM7 whole entry): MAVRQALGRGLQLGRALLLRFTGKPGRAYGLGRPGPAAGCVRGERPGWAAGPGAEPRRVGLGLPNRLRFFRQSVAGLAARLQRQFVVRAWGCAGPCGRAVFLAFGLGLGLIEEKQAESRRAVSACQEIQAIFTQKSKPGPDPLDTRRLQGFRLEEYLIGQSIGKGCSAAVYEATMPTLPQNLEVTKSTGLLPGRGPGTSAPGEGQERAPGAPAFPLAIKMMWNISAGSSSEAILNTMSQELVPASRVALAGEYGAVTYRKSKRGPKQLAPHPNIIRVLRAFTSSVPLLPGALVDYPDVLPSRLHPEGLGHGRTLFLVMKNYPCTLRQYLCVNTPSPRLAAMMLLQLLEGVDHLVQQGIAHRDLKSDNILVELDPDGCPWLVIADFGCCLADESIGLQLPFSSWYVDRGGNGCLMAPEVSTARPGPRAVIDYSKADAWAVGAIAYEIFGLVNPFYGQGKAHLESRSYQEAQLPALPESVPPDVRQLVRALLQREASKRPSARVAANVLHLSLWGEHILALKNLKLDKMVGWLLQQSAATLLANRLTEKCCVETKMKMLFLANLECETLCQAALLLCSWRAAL

Assay [6] has the same target. Put plainly: Activation of PINK1 in human HeLa cells transfected with Parkin assessed as prevention of OPA1 cleavage at 50 uM incubated for 1 hr by Western blot analysis. In kind it is cell-based. Summed up:
as §2

Assay [7] shares this target. Nature of the assay: Activation of human PINK1 in human HeLa cells overexpressing Parkin assessed as phosphorylation of ubiquitin at serine 65 at 50 uM and measured after 24 hr by Western blot analysis. Type of assay: cell-based. Put shortly:
(§3)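 Parkin-transfected HeLa cells received 50 μM compound for 24 h. They were then either lysed directly or given 10 μM CCCP for 3 h before lysis. Lysates were immunoblotted for Ser65-phosphorylated ubiquitin, OPA1 cleavage and GAPDH. Untreated transfected and untransfected cells served as references.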

Assay [8] has as its system HeLa. Put plainly: Inhibition of ubiquitin phosphorylation in CCCP stimulated human HeLa cells overexpressing Parkin assessed as reduction in CCCP-induced ubiquitin phosphorylation at serine 65 at 50 uM preincubated for 24 hrs followed by CCCP stimulation for 3 hr by Western blot analysis. Type of assay: cell-based. The conditions noted are these: time 27.0 hrs. Put shortly:
as §3

Assay [9] concerns MEF. Nature of the assay: Induction of mitophagy in wild-type PINK1 harboring mouse immortalized MEF cells overexpressing HA-tagged Parkin assessed as increase in mitophagy at 20 uM incubated for 16 hrs by flow cytometry analysis. Type of assay: functional, cell-based. Summed up: (§4)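 Immortalized MEFs from littermate PINK1 WT or KO mito-QC embryos (mCherry-GFP-FIS1 reporter), overexpressing HA-Parkin; 2.5 × 10^5 cells seeded day before, treated 16 h. Trypsinized, fixed in 3.7% formaldehyde/200 mM HEPES pH 7.0, ≥2 × 10^4 cells acquired by flow cytometry; live cells gated, percent mitophagy from GFP/mCherry ratio using untreated-cell gate; n = 3; two-way ANOVA with Sidak test.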
(In flow cytometry, cells or beads pass a laser one at a time.)

Assay [10] concerns MEF. Nature of the assay: Induction of mitophagy in PINK1 knockout mouse immortalized MEF cells overexpressing HA-tagged Parkin assessed as increase in mitophagy at 20 uM incubated for 16 hrs by flow cytometry analysis. Type of assay: functional, cell-based. Put shortly:
as §4

Assay [11] deals with HeLa. Put plainly: Induction of mitophagy in human HeLa cells transfected with YFP-Parkin assessed as effect on mitochondrial fragmentation at 50 uM incubated for 24 hrs by Hoechst 33258 staining based immunofluorescence analysis. Type of assay: functional, cell-based. Summed up:
(§5)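 YFP-Parkin-transfected HeLa cells were left untreated or exposed to 50 μM compound alone for 24 h. Cells were PFA-fixed, Triton-permeabilised and immunostained for pSer65-Ub and TOM20 with Hoechst. Confocal imaging assessed mitochondrial fragmentation, YFP-Parkin localisation and ubiquitin phosphorylation.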

The test system of assay [12] is HeLa. Nature of the assay: Induction of mitophagy in human HeLa cells transfected with YFP-Parkin assessed as effect on Parkin localization at 50 uM incubated for 24 hrs by Hoechst 33258 staining based immunofluorescence analysis. Type of assay: functional, cell-based. Put shortly: as §5
Assay [13] concerns HeLa. Put plainly: Induction of mitophagy in YFP-Parkin-transfected human HeLa cells assessed as effect on ubiquitin phosphorylation at 50 uM incubated for 24 hrs by Hoechst 33258 staining based immunofluorescence analysis. Type of assay: functional, cell-based. Put shortly:
as §5

Assay [14] relates to HeLa. Nature of the assay: Induction of mitophagy in human HeLa cells transfected with YFP-Parkin assessed as parkin localization in mitochondria at 50 uM preincubated for 24 hrs followed by CCCP stimulation and measured after 1 hr hr by Hoechst 33258 staining based immunofluorescence analysis. Type of assay: functional, cell-based. Summed up: (§6)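 YFP-Parkin HeLa cells were pretreated with 50 μM compound for 24 h, then given 10 μM CCCP or niclosamide for 1 h. Cells were fixed in chilled 4% PFA, permeabilised with 0.1% Triton, blocked in BSA, then immunostained overnight at 4 °C for pSer65-Ub and TOM20 with Hoechst. YFP-Parkin was imaged by confocal microscopy (40× oil). pUb mitochondrial localisation was quantified from images.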

Assay [15] deals with Serine/threonine-protein kinase PINK1, mitochondrial (Mus musculus) (UniProt Q99MQ3). Nature of the assay: Activation of mouse PINK1 in mouse astrocytes assessed increase in ubiquitin serine 65 phosphorylation at 50 uM incubated for 24 hrs by ELISA analysis. In kind it is cell-based. To be noted: Astrocyte, filed as activator. Put shortly: (§7)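 Primary cortical astrocytes came from postnatal day 3 C57BL/6J pups and were used at 70–90% confluence (7–10 days in vitro). Lysates (HEPES/NP-40 lysis, pellet resuspended in RIPA) went to pS65-Ub ELISA. Signal was normalised per μg protein (BCA); mean ± SEM, n = 8.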
Chain of Serine/threonine-protein kinase PINK1, mitochondrial (Mus musculus) (Q99MQ3 whole entry): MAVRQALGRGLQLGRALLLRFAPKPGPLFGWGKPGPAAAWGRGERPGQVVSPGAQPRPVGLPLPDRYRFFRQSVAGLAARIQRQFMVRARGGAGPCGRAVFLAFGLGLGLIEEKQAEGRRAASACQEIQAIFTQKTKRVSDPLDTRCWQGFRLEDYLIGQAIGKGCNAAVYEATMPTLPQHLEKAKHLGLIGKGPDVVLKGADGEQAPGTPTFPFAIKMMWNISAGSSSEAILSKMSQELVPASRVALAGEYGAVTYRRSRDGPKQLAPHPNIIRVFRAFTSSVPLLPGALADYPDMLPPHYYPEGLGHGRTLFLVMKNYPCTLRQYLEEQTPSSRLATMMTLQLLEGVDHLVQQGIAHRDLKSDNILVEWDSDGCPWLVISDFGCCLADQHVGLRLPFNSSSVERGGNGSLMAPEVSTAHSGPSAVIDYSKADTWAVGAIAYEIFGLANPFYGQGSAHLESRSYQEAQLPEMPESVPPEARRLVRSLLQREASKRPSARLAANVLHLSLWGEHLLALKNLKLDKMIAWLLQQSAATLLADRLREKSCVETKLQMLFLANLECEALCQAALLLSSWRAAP
Background: In an ELISA, binding on a coated surface is turned into a signal by an enzyme label.

Assay [16] shares this target. Put plainly: Activation of mouse PINK1 in mouse astrocytes assessed ubiquitin serine 65 phosphorylation at 50 uM preincubated for 24 hrs followed by valinomycin treatment for 5 hrs by ELISA. The conditions noted are these: Astrocyte, time 29.0 hrs. In kind it is cell-based. Put shortly: as §7
Assay [17] deals with HeLa. Nature of the assay: Inhibition of CCCP-induced ubiquitin phosphorylation at serine 65 residue in human HeLa cells transfected with YFP-Parkin at 50 uM preincubated for 24 hrs followed by CCCP stimulation and measured after 1 hr hr by Hoechst 33258 staining based immunofluorescence analysis. In kind it is cell-based. The conditions noted are these: time 25.0 hrs. Put shortly: as §6

The subject of assay [18] is MEF. Nature of the assay: Induction of mitophagy in wild-type PINK1 harboring mouse immortalized MEF cells overexpressing HA-tagged Parkin assessed as increase in mitophagy at 5 uM incubated for 16 hrs by flow cytometry analysis. Type of assay: functional, cell-based. Summed up: (§8)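 Immortalised MEFs from PINK1 WT or KO mito-QC littermate embryos, overexpressing HA-Parkin, were treated for 16 h. Cells were trypsinised, fixed in 3.7% formaldehyde/200 mM HEPES pH 7.0 and analysed by flow cytometry (≥2 × 10^4 cells). Living cells were gated on scatter, and the untreated-condition gate was applied to all conditions. Percent cells undergoing mitophagy was taken from the GFP/mCherry ratio; n = 3, two-way ANOVA with Sidak test.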

The subject of assay [19] is MEF. Nature of the assay: Induction of mitophagy in PINK1 knockout mouse immortalized MEF cells overexpressing HA-tagged Parkin assessed as increase in mitophagy at 5 uM incubated for 16 hrs by flow cytometry analysis. Type of assay: functional, cell-based. Put shortly:
as §8

Active and inactive are the calls of the source. No cut-off for these calls is given here.

Take `O=P(O)(O)OP(=O)(O)OP(=O)(O)OC[C@H]1O[C@@H](n2cnc3c(NCc4ccccc4)ncnc32)[C@H](O)[C@@H]1O`: the inhibition result in assay [1] and in assay [2] was “inactive” each time.
`O=C(Nc1ccc([N+](=O)[O-])cc1Cl)c1cc(Cl)ccc1O`: the outcome (in [3]; in the assay with HeLa [4]) was Active.
In the case of `OC[C@H]1O[C@@H](n2cnc3c(NC4CCCC4)ncnc32)[C@H](O)[C@@H]1O`, the result in [5] (filed as activator) was Active. Also, in assay [6], the outcome was inactive.
Take `O=P(O)(O)OP(=O)(O)OP(=O)(O)OC[C@H]1O[C@@H](n2cnc3c(NCc4ccco4)ncnc32)[C@H](O)[C@@H]1O`: the outcome in assay [7] was inactive. Also, in the assay with HeLa [8], the inhibition entry was “inactive”.
In the case of `Oc1ccc(CCNc2ncnc3[nH]cnc23)cc1`, the result in [5] was inactive.
Regarding `N#CC(C#N)=NNc1cccc(Cl)c1`, the outcome (in assay [3]; with MEF [9]; in the assay on HeLa [4]) was Active. The outcome in the assay on MEF [10] was inactive.
As to `c1nc(NC2CCCC2)c2nc[nH]c2n1`, in [5], the outcome was inactive.
Still for that read-out and setting: in the case of `CC(C)(C)CNc1ncnc2[nH]cnc12` it was “inactive”.
`CC(C)(C)CNc1ncnc2c1ncn2[C@@H]1O[C@H](CO)[C@@H](O)[C@H]1O`: the outcome in assay [5] and in [6] was inactive.
Consider `c1ccc(CNc2ncnc3[nH]cnc23)cc1`, for which the outcome in assay [5] was inactive.
Consider `CNc1ncnc2c1ncn2[C@@H]1O[C@H](CO)[C@@H](O)[C@H]1O`, for which the result in [5] (filed as activator) and in [15] was Active. Moreover, the outcome (in assay [6]; with HeLa [11]; in the assay with HeLa [12]; in the assay on HeLa [13]; in the assay on HeLa [14]; in assay [16]) was inactive. The inhibition result in the assay with HeLa [17] was “inactive”.
Turning to `c1coc(CNc2ncnc3[nH]cnc23)c1`, the outcome in [7] and in [16] was inactive. In the assay on HeLa [8], the inhibition result is “inactive”. Besides, the outcome in [15] was Active.
Regarding `CC(C)Nc1ncnc2c1ncn2[C@@H]1O[C@H](CO)[C@@H](O)[C@H]1O`, the outcome in assay [5] (filed as activator) was Active. Moreover, the result in [6] was inactive.
For `CC(C)Nc1ncnc2[nH]cnc12`, the outcome in assay [5] was inactive.
As to `OC[C@H]1O[C@@H](n2cnc3c(NCCc4ccc(O)cc4)ncnc32)[C@H](O)[C@@H]1O`, in [5] (filed as activator), the outcome was Active. The result in [6] was inactive.
As to `CNc1ncnc2[nH]cnc12`, in [5], the outcome was inactive.
Turning to `OC[C@H]1O[C@@H](n2cnc3c(NCc4ccccc4)ncnc32)[C@H](O)[C@@H]1O`, the outcome (in assay [5] (filed as activator); in the assay on HeLa [14]; in [15]; in the assay on MEF [18]) was Active. The outcome (in [6]; in the assay on HeLa [11]; in the assay with HeLa [12]; with HeLa [13]; in assay [16]; in the assay on MEF [19]) was inactive. Further, the inhibition result in assay [1] and in assay [2] was “inactive” throughout. Besides, in the assay with HeLa [17], the inhibition entry is “Active”.
